Sequences and labels used below:
B1: tRNA (parent)
chain: GUUCCGUUGGCGUAAUGGUAACGCGUCUCCCUCCUAAGGAGAAGACUGCGGGUUCGAGUCCCGUACGGAACG

Variants at the floor of the assay were thinned out.

This series covers variants of B1. Description: yeast fitness relative to wild type (ratio to wild type); higher = fitter; tRNA-Arg(CCU), competitive growth, 37 C, YPD. The procedure, abridged: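 Variants of the tRNA-Arg(CCU) gene, chemically synthesised with a 3% per-site mutation rate at 69 sites, were placed at the native genomic locus in Saccharomyces cerevisiae. The pooled strains were competed in YPD at 37°C for 24 hours in six parallel replicates. Gene amplicons from the start population and from each end population were read by 100-nucleotide paired-end sequencing. Darwinian fitness relative to wild type came from changes in genotype frequencies; genotypes needed ≥ 100 starting reads, and estimates < 0.5 were set to 0.5.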
On to C27G U28C C62G, for which the yeast fitness was not above 0.5. As for C27U C29G C46A, the yeast fitness was found to be 0.539. As for C27G U32G A36C C46G A70U, the figure is not above 0.5; as for C27U C49U, 1. The value for C27U A43U C55U A69C was not above 0.5. As for C27U C34A G44C C62A, the yeast fitness came out at 0.539. As for C27U A37G, the figure is 0.899; as for C27U A37U, 0.626.

For C27U A37C, the yeast fitness was found to be 0.664. Consider C27U C33U A37U G51A A70G, for which the yeast fitness was 0.552. For the variant C27U C31U U53C A70U, the yeast fitness is not above 0.5.

In the case of C27U A45G C49G A65C, the yeast fitness was not above 0.5. On to C27U C31U A40U A45U C49G A65C, for which the yeast fitness is not above 0.5. The value for C27G U47G C49U C66U was 0.584; that for C27U A36G U47G G50A was not above 0.5; that for C27U C29U C49G was not above 0.5.

As for C27U C29U C49U, the yeast fitness amounted to 0.71. For C27U C46A G50A C62U, the yeast fitness came out at 0.888. As for C27U C30G A40C G44A G52A A70U, the yeast fitness was not above 0.5. On to C27U C31U G51C C66A, for which the yeast fitness is not above 0.5. Regarding C27U C31U, the yeast fitness was found to be 1.07. With C27U C31G, the yeast fitness stood at 0.713. As to C27U C31G A69U, the yeast fitness is 0.624. The value for C27U C33U A40C C55A was not above 0.5; that for C27U C46A A70G was 0.66. As for C27U C30U C34G A37C A57G C61A, the yeast fitness was not above 0.5.

With C27U C46G C66G A69G, the yeast fitness is not above 0.5.

On to C27G U28A C30G C31U A40G G67A, for which the yeast fitness was not above 0.5. The value for C27U C34U A45G U47C C60G was not above 0.5; that for C27U C33G C34G G44A G50A G52A G56A was not above 0.5.

With C27U A36C G39C G48C G63U A70U, the yeast fitness amounted to 0.636. On to C27U A69C, for which the yeast fitness was found to be 1.01. The value for C27U C31G A43C C49G G52C U59G was not above 0.5.

As to C27U C31G A43C C49G G52C U59A, the yeast fitness turned out to be 0.54.

On to C27G U32C U54C C62U, for which the yeast fitness is not above 0.5. For C27U C49U C60A C61A, the yeast fitness is not above 0.5.

Take C27U C34U U35C U47C U53G A69U: the yeast fitness is not above 0.5.

On to C27U C33G G39A A43G A57G C61U C62U, for which the yeast fitness was not above 0.5. The value for C27U C31A G44C A70G was not above 0.5; that for C27G U32A G39A was 0.572; that for C27U C33G A43G was not above 0.5.

In the case of C27U C30U U53A A69C, the yeast fitness worked out at 0.507.

Regarding C27U C33G A43G U53C A57G C61U C62U A70G, the yeast fitness was not above 0.5. C27U C31A A57U: the yeast fitness was not above 0.5. As for C27U A43C, the figure is 0.965. As to C27U A43G, the yeast fitness came to 0.898. As for C27U C29A A36U A40C G52C, the figure is 0.583; as for C27U C30U C62A, 0.564; as for C27U A37C A40U A43U, 0.541. As for C27U A36U U54A A69C, the figure is 0.624; as for C27U C33U G51A, 0.612. As to C27U C30U U53A C66U, the yeast fitness is not above 0.5.

C27U C29G A42G: the yeast fitness is not above 0.5. The value for C27U A65C A70C was 0.69; that for C27U A43C A70U was 0.749; that for C27U C30U C46U U54G A70G was 0.655. For the variant C27U C34G, the yeast fitness turned out to be 0.698. With C27U C34A, the yeast fitness worked out at 0.728. The value for C27U C31U A40U A45U C49G G63A was 0.589; that for C27G U28C G52A C60G G68U A69C was not above 0.5; that for C27U C31G A43C C49G G52C was not above 0.5. In the case of C27U C33G C34U C61U G67A G68C, the yeast fitness is not above 0.5. As for C27G U47C, the figure is 0.652; as for C27U A42U C62U, 0.559; as for C27U C29G C55U A65G C66A, not above 0.5. For the variant C27U A36G G50A G58A A69C, the yeast fitness was not above 0.5. For the variant C27G U28C A45C G48A C55A, the yeast fitness was 0.601. The value for C27U C33G A43G A45C C55A was not above 0.5; that for C27U C34G A45U C60A was not above 0.5; that for C27U C29G A57C C61A was not above 0.5. For the variant C27U C30G A40G G51C U64C, the yeast fitness is not above 0.5.

In the case of C27U A42U U53G G68C, the yeast fitness came to 0.545. As for C27U C29A C55G A65G, the figure is not above 0.5; as for C27U A40C, 0.809. As for C27U C33G A43G A57G C61U C62U, the figure is 0.509; as for C27G U28A A65U A70U, 0.558; as for C27U C34G A40G C46G C49A U59C, not above 0.5.

Regarding C27U C33G C55G C61U, the yeast fitness was determined as 0.539. As for C27U A70U, the figure is 0.988; as for C27U A70C, 1.03. As for C27U A70G, the figure is 0.988. As for C27U A43C U59A, the figure is 0.645. In the case of C27U A36U G38C A43C C66U, the yeast fitness was not above 0.5. The value for C27U A40C G58A A70C was 0.511; that for C27U C31A G63A was not above 0.5; that for C27U C34G C62A was 0.586.

Regarding C27U A36C G39C G48C G63U, the yeast fitness was determined as 0.547.

In the case of C27U C46U A65U A70C, the yeast fitness stood at 0.828. As for C27U C33A, the figure is 0.618; as for C27U C33A A40C, 0.574. The value for C27U C29A G38C A57G A65C C66A was not above 0.5.

Consider C27U A43C G68U, for which the yeast fitness was found to be 0.612. As for C27U A36U, the figure is 0.638.

With C27U A36C, the yeast fitness amounted to 0.541.

Regarding C27U C29U A36C, the yeast fitness was not above 0.5. Consider C27U A36C C61U, for which the yeast fitness is not above 0.5. The value for C27U C30U U53A was 0.62. As for C27G U32G A42C, the figure is not above 0.5; as for C27U C33A C60U C62G, not above 0.5; as for C27U C46U G48A, 0.888. In the case of C27U C60U, the yeast fitness is 0.849.

Take C27U C60A: the yeast fitness turned out to be 0.552. As for C27U C29G C61U, the figure is 0.675; as for C27U A43G G52C C62U G63A, not above 0.5; as for C27G U53G A70G, not above 0.5. C27U C34U G44A: the yeast fitness is not above 0.5. For C27U C46A, the yeast fitness amounted to 0.942. On to C27U C46G, for which the yeast fitness amounted to 1.04. Take C27U C46U: the yeast fitness came to 0.978.

In the case of C27U A45C C55G G58C, the yeast fitness is not above 0.5. The value for C27U C30U A40U G48C G63A was 0.535; that for C27G U53A G63A was not above 0.5; that for C27U A43C U59A C62U was 0.517. C27G U28G A36U A45U C49G: the yeast fitness is not above 0.5. Take C27U C30U U53A A65G A69C: the yeast fitness is not above 0.5. The value for C27U C49A U64C was 0.756. Consider C27U A36U G38C A43C G63A, for which the yeast fitness was not above 0.5. In the case of C27G U32C A42C G48C C55G C60U G68C, the yeast fitness was not above 0.5. Consider C27U C31A A69C, for which the yeast fitness worked out at 0.598.

With C27U C34G A37C, the yeast fitness was not above 0.5.

On to C27U C49A U64C G67A, for which the yeast fitness is not above 0.5. The value for C27G U53C was not above 0.5.

As for C27G U32C A57G, the yeast fitness is 0.578. As to C27U A57U, the yeast fitness was found to be 0.668. The value for C27U A57G was 0.959; that for C27U A57C was 0.676. In the case of C27U C30A, the yeast fitness was found to be 0.773. As for C27U C30U, the figure is 0.825. Turning to C27U C46U G67U, the yeast fitness amounted to 0.626. As for C27U C33G A43G G48A G52A, the figure is not above 0.5; as for C27U C33U A36U G63C, 0.541.

On to C27U A45U C66U, for which the yeast fitness came to 0.7.

For C27U A36C G68C, the yeast fitness came out at 0.602.

C27U A37C A40U A43U A65U: the yeast fitness was not above 0.5. The value for C27U C30G A40G G51C was not above 0.5; that for C27U C46G A65G was 0.725; that for C27U A40G C55U G56A U64G A69U was not above 0.5.

With C27U C55U G56A A57C, the yeast fitness amounted to 0.526. As for C27U C31G C55G, the figure is not above 0.5. For C27U A36U G44A, the yeast fitness is not above 0.5.

As to C27U C33U C60G, the yeast fitness turned out to be 0.628. On to C27G U28A C30G C31U G67A, for which the yeast fitness was found to be 0.519.

On to C27U A36U A43G C46U, for which the yeast fitness was found to be 0.559. The value for C27U C29U was 0.792; that for C27U C29A was 0.737; that for C27G U32C A42C G48C C55G C60U was not above 0.5. As for C27U C55G, the yeast fitness turned out to be 0.675. The value for C27U C55A was 0.583.

On to C27U A36C G56C G68A A70U, for which the yeast fitness is not above 0.5.

With C27G U32A G41A, the yeast fitness amounted to 0.671.

As to C27U C34G A45U, the yeast fitness was 0.511.

As to C27U A43C C60A, the yeast fitness was not above 0.5. For the variant C27U A36U G38C A43C, the yeast fitness was not above 0.5. As for C27G U28C C61U, the figure is not above 0.5; as for C27U A37U C66U, 0.542. The value for C27U A36G A37G G56C was not above 0.5; that for C27U C29U C60U A69G was 0.565.

For the variant C27U A43C A69U, the yeast fitness came to 0.882. The value for C27U C29U C49G A69G was not above 0.5. For C27G U32A, the yeast fitness is 0.539. As for C27G U32C, the figure is 0.935. Consider C27G U32G, for which the yeast fitness was not above 0.5. The value for C27U C34G A57G C62A was not above 0.5; that for C27U C31U G67C was 0.727; that for C27U C30G U32C A70U was 0.585. Turning to C27U A42U, the yeast fitness is 1.09. For the variant C27U A42C, the yeast fitness turned out to be 0.997.

For the origin of these results see the RNAGym collection of RNA variant scans (doi:10.1126/science.aae0568).
